From ChEMBL document CHEMBL4616681, “Discovery of 3-Pyridyl Isoindolin-1-one Derivatives as Potent, Selective, and Orally Active Aldosterone Synthase (CYP11B2) Inhibitors” (J Med Chem, 2020)
Converted amounts (≈) assume the structure as drawn. The source made the active and inactive calls.

Columns and labels:
[1] = system: Cynomolgus monkey; assay: In vivo inhibition of CYP11B1 in cynomolgus monkey assessed as reduction in ACTH-induced 11-deoxycortisol at 0.01 to 10 mg/kg, po preincubated for 1 hr followed by ACTH challenge and measured after 60 mins by LC/MS-MS analysis; assay type: ADME, organism-based, Macaca fascicularis
In short: (§1)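 Cynomolgus monkeys preselected as Synacthen responders (at least 2-fold rise in aldosterone, cortisol and corticosterone). Two animals per group. Oral vehicle or compound at 0.01–10 mg/kg in hydroxyethylcellulose/polysorbate 80/paraben suspension (2 mL/kg) at T=0, then 14.5 µg/kg Synacthen i.m. at 1 hr. EDTA blood drawn from -5 min to 24 h. Plasma steroids measured by LC/MS-MS; data shown 60 min after challenge.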

[2] = system: Cynomolgus monkey; assay: In vivo inhibition of CYP11B2 in cynomolgus monkey assessed as reduction in ACTH-induced corticosterone at 0.01 to 10 mg/kg, po preincubated for 1 hr followed by ACTH challenge and measured after 60 mins by LC/MS-MS analysis; assay type: functional, organism-based; details: Macaca fascicularis; in short: as §1
[3] = system: Cynomolgus monkey; assay: In vivo inhibition of CYP11B1 in cynomolgus monkey assessed as reduction in ACTH-induced cortisol at 10 mg/kg, po preincubated for 1 hr followed by ACTH challenge and measured after 60 mins by LC/MS-MS analysis; assay type: ADME, organism-based, Macaca fascicularis; in short: as §1
[4] = biological target: T1, Cytochrome P450 11B2, mitochondrial (Homo sapiens, UniProt P19099); assay: Inhibition of human CYP11B2 expressed in human renal leiomyoblastoma cells harboring FDXR/FDX using 1-deoxycorticosterone as substrate by HTRF assay; assay type: cell-based
T1 sequence (P19099 whole entry): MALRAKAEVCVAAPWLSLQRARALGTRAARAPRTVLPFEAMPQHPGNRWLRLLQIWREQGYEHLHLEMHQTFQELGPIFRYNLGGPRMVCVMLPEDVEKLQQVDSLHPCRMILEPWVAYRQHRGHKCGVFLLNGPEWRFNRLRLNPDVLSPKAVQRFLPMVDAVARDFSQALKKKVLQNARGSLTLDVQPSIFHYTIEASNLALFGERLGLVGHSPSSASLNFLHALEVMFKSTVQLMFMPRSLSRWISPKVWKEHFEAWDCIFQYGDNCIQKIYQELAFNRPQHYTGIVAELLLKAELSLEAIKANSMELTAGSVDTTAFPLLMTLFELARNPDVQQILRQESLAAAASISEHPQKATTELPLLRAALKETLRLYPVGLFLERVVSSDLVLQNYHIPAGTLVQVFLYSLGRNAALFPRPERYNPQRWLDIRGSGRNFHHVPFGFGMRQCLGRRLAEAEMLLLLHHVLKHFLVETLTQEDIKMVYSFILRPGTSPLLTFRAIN
In short: (§2)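 Cells with endogenous FDXR/FDX and no detectable CYP11B activity, stably transfected (CMV promoter, neomycin selection, G-418 400 µg/mL) with CYP11B1 or CYP11B2 of the named species. Assayed in DMEM/F12 with 2.5% charcoal-treated FCS. Substrate 1 µM 11-deoxycorticosterone (B2) or 11-deoxycortisol (B1), 16 hr. Aldosterone or cortisol in supernatant measured by HTRF. IC50 from 4-parameter MMF fit; selectivity factor is the B1/B2 IC50 ratio.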

[5] = Selectivity ratio of IC50 for human CYP11B1 expressed in human renal leiomyoblastoma cells harboring FDXR/FDX to IC50 for human CYP11B2 expressed in human renal leiomyoblastoma cells harboring FDXR/FDX; assay type: cell-based; in short: as §2
[6] = Permeability of the compound measured at 18 hrs by PAMPA; assay type: ADME; details: read-out: permeability
In short: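 PAMPA sandwich format. Donor: compound diluted to 150 μM (DMSO <2%) in 0.05 M MOPSO pH 6.5 with 0.5% glycocholic acid. Acceptor: 0.05 M MOPSO pH 6.5. Membrane of 10% egg lecithin with 0.5% cholesterol in dodecane. Donor measured at start; acceptor and donor measured at ~18 hr.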

[7] = Solubility of the compound in phosphate buffer at pH 6.5 shaken for 2 hrs followed by overnight incubation; assay type: physicochemical
In short: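 Lyophilisation solubility assay run in duplicate from 10 mM DMSO stock. DMSO evaporated and residue redissolved in 0.05 M phosphate, pH 6.5. Stirred 1 hr, shaken 2 hr, left overnight, then filtered. Filtrate and a 1/10 dilution analysed by HPLC-UV against a four-point calibration.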

[8] = Plasma clearance in Wister-Han rat at 1 mg/kg, iv administered as single dose by LC/MS-MS analysis; assay type: ADME, organism-based; details: Wistar-Han
In short: (§3)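 Male Wistar-Han rats, single dose. IV 1 mg/kg, compound at 0.5 mg/mL in NMP:saline 30/70 (v/v). Oral 3 mg/kg, 0.25 mg/mL in 2% Klucel with 0.1% Polysorbate 80. Three rats per time point. Heparinized blood taken at eight (iv) or seven (po) time points, plasma stored at -20 °C. Plasma levels by LC/MS-MS. Non-compartmental analysis.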

[9] = AUC (0 to infinity) in Wister-Han rat at 3 mg/kg, po administered as single dose by LC/MS-MS analysis; assay type: ADME, organism-based; set-up: dose 3 mg/kg, route oral, time infinity; details: Wistar-Han, in vivo; in short: as §3
[10] = Oral bioavailability in Wister-Han rat at 3 mg/kg administered as single dose by LC/MS-MS analysis; assay type: ADME, organism-based; details: Wistar-Han, in vivo; in short: as §3
[11] = Protein binding in cynomolgus monkey plasma assessed as unbound fraction at 1 uM by micro-equilibrium dialysis based LC-MS/MS analysis; assay type: ADME, cell-free, Macaca fascicularis
In short: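 Equilibrium dialysis of pooled rat or cynomolgus plasma against Soerensen buffer pH 7.4, 12–14 kDa cut-off membrane. Compounds tested in cassettes of 2–5 at 1 μM initial total concentration, with diazepam as control. Dialysis 5 hr at 37 °C under 5% CO₂. Unbound percentage by LC/MS-MS.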

[12] = Intrinsic clearance in rat hepatocytes; assay type: ADME, cell-based, Hepatocyte; details: read-out: CLH
[13] = Intrinsic clearance in cynomolgus monkey hepatocytes; assay type: ADME, cell-based, Macaca fascicularis, Hepatocyte; details: read-out: CLH
[14] = Plasma clearance in iv dosed cynomolgus monkey; assay type: ADME, organism-based, Macaca fascicularis
[15] = Dose normalized AUC in cynomolgus monkey; assay type: ADME, Macaca fascicularis; details: in vivo
[16] = Dose normalized AUC in Wister-Han rat at 1 mg/kg, iv or 3 mg/kg, po administered as single dose by LC/MS-MS analysis; assay type: ADME, organism-based; details: in vivo; in short: as §3
[17] = Oral bioavailability in cynomolgus monkey; assay type: ADME, organism-based, Macaca fascicularis; details: in vivo
[18] = Free plasma concentration in cynomolgus monkey at 0.01 mg/kg; assay type: ADME, organism-based, Macaca fascicularis; details: in vivo
In short: (§4)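 Cynomolgus monkeys, 2 per group, given single oral doses of 0.01, 0.1, 1 or 10 mg/kg as a suspension in hydroxyethylcellulose/polysorbate 80/parabens vehicle, 2 mL/kg. Synacthen 14.5 µg/kg given i.m. at 1 hr. Plasma compound levels by LC/MS-MS. Average free exposure calculated from AUC0-7hr and corrected for plasma protein binding.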

[19] = Free plasma concentration in cynomolgus monkey at 0.1 mg/kg; assay type: ADME, organism-based, Macaca fascicularis; details: in vivo; in short: as §4
[20] = Free plasma concentration in cynomolgus monkey at 1 mg/kg; assay type: ADME, organism-based, Macaca fascicularis; details: in vivo; in short: as §4
[21] = Free plasma concentration in cynomolgus monkey at 10 mg/kg; assay type: ADME, organism-based, Macaca fascicularis; details: in vivo; in short: as §4
[22] = biological target: T1, Cytochrome P450 11B2, mitochondrial; assay: Inhibition of CYP11B2 in H295R cell assessed as reduction in 18-hyroxycorticosterone by LC/MS-MS method

IC50 [4]: 4 nM | Papp at 18 h [6]: 4.17 ×10⁻⁶ cm/s | solubility at 2 h [7]: 78 µg/mL (≈ 179 µM) | clearance [8]: 3.8 mL/min/kg | AUC(0-inf) [9]: 6370 ng·h/mL | bioavailability [10]: 45% | fraction unbound at 1 µM [11]: 0.138 | CLint scaled [12]: 26.7 mL/min/kg | CLint scaled [13]: 7.2 mL/min/kg | clearance [14]: 4.6 mL/min/kg | AUC/dose [15]: 1085 kg·ng·h/mL/mg | AUC/dose [16]: 2123 kg·ng·h/mL/mg | bioavailability [17]: 19% | Cp(f) [18]: 0.075 ng/mL | Cp(f) [19]: 0.825 ng/mL | Cp(f) [20]: 10.3 ng/mL | Cp(f) [21]: 86.46 ng/mL | IC50 [22]: < 1 nM
Compound: CCS(=O)(=O)N1CC(Oc2cncc(N3C(=O)c4ccc(Cl)cc4C3(C)C)c2)C1
Activity [1]: Non-Toxic | inhibition [2]: inactive | Activity [3]: Toxic | Ratio IC50 [5]: 162
